STEP inh = inhibitors of human striatal-enriched phosphatase STEP; P54829; recombinant STEP, OMFP fluorogenic substrate, fluorescence; inhibition, % at 20 µM; hit rate 0.25% among 360,000; AID 588621;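 active = inhibition at 20 µM, scaled per plate between control wells, above about 37%, limit read from the data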;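 also: 0% = DMSO with enzyme and substrate and 100% = substrate only without enzyme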
Target sequence (P54829 whole entry, looked up): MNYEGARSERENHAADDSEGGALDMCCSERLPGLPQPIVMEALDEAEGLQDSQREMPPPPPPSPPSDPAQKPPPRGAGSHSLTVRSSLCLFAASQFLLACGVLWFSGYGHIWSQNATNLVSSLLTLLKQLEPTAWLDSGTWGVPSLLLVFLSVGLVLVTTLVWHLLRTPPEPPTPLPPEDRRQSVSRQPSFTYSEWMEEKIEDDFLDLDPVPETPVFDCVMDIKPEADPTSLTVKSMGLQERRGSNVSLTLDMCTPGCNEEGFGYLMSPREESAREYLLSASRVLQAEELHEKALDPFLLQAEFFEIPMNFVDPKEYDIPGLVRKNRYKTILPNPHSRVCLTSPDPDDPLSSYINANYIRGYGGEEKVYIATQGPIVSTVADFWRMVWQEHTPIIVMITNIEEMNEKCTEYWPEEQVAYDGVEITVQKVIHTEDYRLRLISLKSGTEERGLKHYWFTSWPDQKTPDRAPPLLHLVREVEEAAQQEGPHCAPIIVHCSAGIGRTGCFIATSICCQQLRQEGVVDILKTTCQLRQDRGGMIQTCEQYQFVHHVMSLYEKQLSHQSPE
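Assay system: isolated STEP enzyme / Timing: 20 min at room temperature, dark / Doses: 20 µM, 1% DMSO / Technique: fluorescence intensity, excitation 480 nm, emission 540 nm / Reagent: fluorogenic phosphatase substrate OMFP at 25 µM final / Measure: percent inhibition scaled to no-enzyme and uninhibited-enzyme controls, plate-pattern corrected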
DNMT1 block = inhibitors of human DNMT1; P26358; DNMT1 molecular beacon, Hinp1I cleavage, fluorescence; inhibition (reported as % activation of signal), % at 10 µM; hit rate 0.83% among 360,000; AID 588458; in the data active = inhibition above about 50%
Scp-1 inhibitor = inhibitors of human Scp-1 phosphatase | Q9GZU7 | Recombinant Scp1, phosphopeptide, malachite green phosphate absorbance | inhibition, % at 20 µM | hit rate 0.88% among 340,000 | AID 493091;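 active = inhibition above about 50% at 20 µM, limit read from the data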;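 also: plate controls were DMSO wells with enzyme for no effect and wells lacking enzyme for full effect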
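System: truncated SCP-1 phosphatase (76-261aa); medium: Tris acetate buffer pH 5.5 with MgCl2 and Tween-20; incubation: 45 min room-temperature reaction, 5 min colour, 30 min stabiliser; compound: single 20 µM dose, 1% DMSO; reagent: Phosphorylated 17-residue peptide substrate; read-out: % inhibition at 20 µM; technique: colorimetric free-phosphate detection, absorbance 630 nm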
LMPTP inh = blocks human LMPTP phosphatase; recombinant LMPTP-A, OMFP fluorogenic substrate, fluorescence intensity; hit rate 0.22% among 360,000; inhibition, % at 20 µM; P24666;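 active = compounds that cut the enzyme signal by at least half of the control window in the single-dose screen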;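 also: plate controls were DMSO wells with enzyme plus substrate for no effect and substrate without enzyme for full effect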
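Assay system: LMPTP-A phosphatase enzyme | Input: 0.625 nM enzyme | Also added: Fluorogenic phosphatase substrate OMFP at 400 µM final | Compound dosing: One test concentration per compound, 20 µM, with 3% DMSO overall | Schedule: 50 min enzyme reaction at room temperature, protected from light | Signal: Fluorescence intensity | Benchmarks: no-enzyme and uninhibited controls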
SUMO1-SIM PPI = modulators of human SUMO1-mediated protein-protein interactions. P63165. SUMO1 binding to a labelled peptide, TR-FRET, 1 h. inhibition, % at 20 µM. hit rate 0.33% among 360,000; in the data active = inhibition above about 37%
Target sequence (P63165 whole entry, looked up): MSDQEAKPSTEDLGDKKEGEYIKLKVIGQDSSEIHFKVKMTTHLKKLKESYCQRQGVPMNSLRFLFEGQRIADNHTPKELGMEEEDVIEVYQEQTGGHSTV
Beacon interf DR = counter-screen for DNMT1 inhibitors: spectral interference, dose response; shares compounds with DNMT1 block; molecular beacon fluorescence; IC50, µM; 200 tested, under 10 active; AID 602382; call rule not given here
DNMT1 confirm = DNMT1 inhibition confirmation, single concentration | shares compounds with DNMT1 block | DNMT1 molecular beacon HinP1I cleavage, fluorescence | inhibition, % at 10 µM | hit rate 8% among 2,300;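 active = average inhibition of at least 30% in the single-concentration confirmation test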
Beacon interf = shows spectral interference in the DNMT1 beacon assay; shares compounds with DNMT1 block; DNMT1 molecular beacon spectral interference counterscreen, fluorescence 485/520; activation (fluorescence interference), % at 10 µM; hit rate 1% among 2,300; AID 602387;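 active = activation of at least 30% at 10 µM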;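 also: DNMT1 catalytic domain with a HinP1I cleavage step and a FAM/dabcyl DNA beacon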
* marks the source's active call; other numbers are inactive results; x = no result shown. This is a sample that favours compounds with a hit; in the whole collection about 1.7% have one here.

SMILES | STEP inh | DNMT1 block | Scp-1 inhibitor | LMPTP inh | SUMO1-SIM PPI | DNMT1 confirm | Beacon interf | others
CCN(CC(=O)N1CCOCC1)S(=O)(=O)c1cc(Cl)ccc1Cl | 2 | 1 | -2 | -2 | 0 | x | x
O=C(CN1CCN(S(=O)(=O)c2ccc(Cl)s2)CC1)N1CCOCC1 | 2 | -1 | 22 | -3 | -1 | x | x
O=C(O)C1CSC(c2ccco2)N1 (centres undefined) | 32 | 97* | 67* | 58* | 23 | 17 | -4
O=C(c1ccccc1)c1ccc(O)c(O)c1O | 32 | 78* | 66* | 51* | 20 | 7 | -3
O=C1NC(=S)N/C1=C/c1cc2c(cc1[N+](=O)[O-])OCO2 | 3 | 60* | 2 | -1 | 55* | 30* | -12 | Beacon interf DR=>99
O=[N+]([O-])c1ccc(/C=C/c2ccc3cccc(O)c3n2)cc1 | 1 | 67* | -4 | 0 | -4 | 9 | 2
O=C(O)Cn1ncc2c1-c1ccoc1CC2 | -2 | 89* | 5 | -1 | 9 | 5 | 1
COC(=O)c1ccccc1NC(=O)c1cc(-c2ccco2)on1 | 2 | 8 | -1 | 3 | -2 | x | x
C[C@H]1COC2=C1C(=O)C(=O)c1c2ccc2c1CCCC2(C)C | 6 | 28 | 7 | 34 | 32 | x | x
CC1=NN(c2nc(N)nc(/C(C#N)=C/c3ccc([N+](=O)[O-])o3)n2)C(C)(C)C1 | 7 | 54* | 64* | 3 | -13 | 2 | 0
Nc1nc(N2CCN(C(=O)c3ccco3)CC2)nc2ccccc12 | -3 | 1 | -8 | 4 | 2 | x | x
CC(C)(C)CC(=O)Nc1cccc2c1CCCC2 | 0 | 61* | -9 | -1 | 2 | 32* | 3 | Beacon interf DR=>99
CCOc1cc(CN2CCC(CO)(Cc3cccc(C(F)(F)F)c3)CC2)ccc1OC | 0 | -2 | -12 | -1 | 3 | x | x
Cc1cccc(NC(=O)CSc2ccc(-c3ccco3)nn2)c1 | -1 | -11 | -4 | 0 | -5 | x | x
Cn1c(-c2ccccc2)cc(=O)n1-c1ccccc1 | 1 | 70* | -5 | 0 | 4 | 7 | 5
C=CCNC(=O)c1ccsc1N | x | x | x | 21 | -3 | x | x
Nc1nc(-c2ccco2)c(-c2ccco2)s1 | 0 | 51* | 0 | 25 | 32 | 3 | 29
O=C(c1cccc(S(=O)(=O)N2CCCC2)c1)N1CCN(S(=O)(=O)c2cccc(Cl)c2)CC1 | 2 | 5 | -1 | 0 | 0 | x | x
Cc1nnc(SCC2=C(C(=O)O)N3C(=O)C(NC(=O)COc4ccc(F)cc4)C3SC2)s1 (centres undefined) | 0 | 43 | 39 | 1 | 17 | x | x
O=C(NNC(=O)c1cccnc1Cl)c1ccc(F)cc1 | -2 | 1 | -2 | 0 | -2 | x | x
Cc1ccc(N=Cc2c(O)[nH]c3ccccc23)c([N+](=O)[O-])c1 | 1 | 59* | -4 | 10 | -19 | 2 | 2
CC1(C)OC2CC3C4CC=C5CC(O)CCC5(C)C4CCC3(C)C2(C(=O)CO)O1 (centres undefined) | 0 | 67* | -4 | 4 | -3 | 2 | 4
CC(=NNC(=O)COc1cccc(C)c1)c1cccnc1 | -2 | 80* | -6 | -1 | -1 | 1 | 1
CC1OC(COCc2ccccc2)Cc2[nH][nH]c(=O)c21 (centres undefined) | x | x | x | -1 | -2 | x | x
COc1ccc(/C=C(\C#N)C(=O)NCc2ccccc2)cc1O | -2 | 1 | 2 | 0 | -26 | x | x
SMILES | STEP inh | DNMT1 block | Scp-1 inhibitor | LMPTP inh | SUMO1-SIM PPI | DNMT1 confirm | Beacon interf | others
O=C(Nc1ccc(C(O)c2ccccc2)cc1)[C@@H]1O[C@H](CO)[C@H](O)[C@H](O)[C@H]1O (some centres undefined) | 2 | 9 | x | 3 | -2 | x | x
CCc1ccc([C@H]2C(C(=O)O)=C[C@@H](CC)N2S(=O)(=O)c2ccc(C)cc2)cc1 | 2 | 74* | 8 | -2 | 2 | 4 | 1
CCCNC(=O)Cn1c(=O)/c(=C/c2ccc(-c3cccc([N+](=O)[O-])c3)o2)s/c1=C\C(=O)C(C)(C)C | -25 | 68* | -8 | 2 | 1 | 17 | 23
NC(=S)NN=Cc1c[nH]c2nccnc12 | 5 | 11 | x | -3 | -11 | x | x
CCOCCCNC(=O)C1CCN(S(=O)(=O)N2CCCC2)CC1 | -2 | 72* | -6 | 1 | 1 | 3 | 4
CC(C)CN(C(=O)COC(=O)c1cc2c(s1)CCC2)C1CCS(=O)(=O)C1 (centres undefined) | 8 | 96* | 89* | 12 | -2 | 2 | 0
CCc1nnc(NC(=O)C2CCC(CNc3c(N4CCC(C)CC4)c(=O)c3=O)CC2)s1 (centres undefined) | 3 | 2 | -7 | 0 | -7 | x | x
CCOc1ccc(C2=CC(=O)C[C@H](c3ccc(OC)cc3)C2)cc1 | 1 | -1 | -14 | 3 | -29 | x | x
C=CCn1c(N)c(C(=O)OC(C)(C)C)c2nc3ccccc3nc21 | 3 | -3 | -3 | 0 | -2 | x | x
O=C(O)c1cc(-c2ccc(/C=C3\NC(=O)N(c4ccc(Cl)cc4)C3=O)o2)ccc1Cl | 39 | 99* | 74* | 2 | 29 | 21 | -2
O=C(CSc1nc2ccccc2c(=O)n1-c1ccccc1)N1CCCc2ccccc21 | 0 | 4 | -6 | 1 | -2 | x | x
CC1CC(C)CN(C(=O)C(C)N2CCN(S(=O)(=O)c3ccc(Br)s3)CC2)C1 (centres undefined) | 2 | -3 | -5 | 0 | -3 | x | x
CC(=O)Nc1cc(-c2nn(C)c(=O)c3ccccc23)ccc1N1CCOCC1 | -4 | 4 | -4 | -1 | -7 | x | x
O=C(CCl)Nc1cn(-c2ccccc2)nc1-c1ccccc1 | 1 | 3 | -11 | 0 | -1 | x | x
C[C@H](NC(=O)[C@@H]1CSC2c3ccccc3C(=O)N21)C(=O)NCc1c(F)cccc1Cl (some centres undefined) | 2 | -1 | -5 | -1 | 1 | x | x
CC(C)[C@H]1COCCS(=O)(=O)N1Cc1ccccc1-c1ccc(F)cc1 | 2 | 3 | 1 | 1 | 5 | x | x
CCOCCCNC(=O)c1ccccc1SCC | 2 | 52* | 3 | 0 | 4 | 3 | 7
CC(C)c1ccc(NC(=O)C(c2ccccc2)N2CCOCC2)cc1 (centres undefined) | -1 | 71* | -6 | 50* | 8 | 2 | 4
C(=C\c1ccco1)/c1ccc2ccccc2n1 | 5 | 80* | -7 | 57* | 9 | 7 | 3
